STEP block = blocks human striatal-enriched tyrosine phosphatase; recombinant STEP, OMFP fluorogenic substrate, fluorescence; inhibition, % at 20 µM; 360,000 compounds, 0.25% hits;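 active = inhibition at 20 µM, scaled per plate between control wells, above about 37%, limit read from the data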;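 also: 0% = DMSO with enzyme and substrate and 100% = substrate only without enzyme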
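material = STEP tyrosine phosphatase | reagent = fluorogenic phosphatase substrate OMFP at 25 µM final | doses = single compound dose of 20 µM, 1% DMSO final | schedule = 20 min reaction, room temperature, in the dark | measured by = fluorescence, 480/540 nm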
FAS-TE inh = FAS thioesterase (human) inhibition | 360,000 compounds, 0.67% hits | P49327 | recombinant FAS-TE, OMFH fluorogenic substrate, fluorescence endpoint | inhibition, % at 15 µM;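 active = compounds whose normalised, plate-corrected inhibition of enzyme fluorescence in the single-dose primary screen is 50% or more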;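 also: 0% = DMSO with enzyme and 100% = substrate without enzyme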
SUMO1 PPI mod = SUMO1-SIM interaction modulation | 360,000 compounds, 0.33% hits | inhibition, % at 20 µM | AID 602429 | P63165 | SUMO1 binding to a labelled peptide, TR-FRET, 1 h; in the data active = inhibition above about 37%
Target sequence (P63165 whole entry, looked up): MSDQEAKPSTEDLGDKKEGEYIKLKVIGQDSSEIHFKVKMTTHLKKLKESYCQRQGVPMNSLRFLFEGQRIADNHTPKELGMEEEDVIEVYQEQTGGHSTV
LMPTP inh = LMPTP (human) inhibition. recombinant LMPTP-A, OMFP fluorogenic substrate, fluorescence intensity. inhibition, % at 20 µM. 360,000 compounds, 0.22% hits;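 active = compounds that cut the enzyme signal by at least half of the control window in the single-dose screen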;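 also: plate controls were DMSO wells with enzyme plus substrate for no effect and substrate without enzyme for full effect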
Target sequence (P24666 whole entry, looked up): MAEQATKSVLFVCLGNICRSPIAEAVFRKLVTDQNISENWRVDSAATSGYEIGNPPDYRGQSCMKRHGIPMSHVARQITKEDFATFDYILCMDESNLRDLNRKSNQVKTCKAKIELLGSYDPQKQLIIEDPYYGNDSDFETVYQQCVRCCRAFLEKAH
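Test system: LMPTP-A, protein tyrosine phosphatase of low molecular weight; Input: 0.625 nM enzyme; Incubation: 50 min dark incubation at room temperature; Signal: endpoint fluorescence intensity from OMFP dephosphorylation; Read-out basis: % inhibition versus control wells.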
Scp-1 inhibitor = blocks human Scp-1 phosphatase activity. AID 493091. 340,000 compounds, 0.88% hits. Recombinant Scp1, phosphopeptide, malachite green phosphate absorbance. inhibition, % at 20 µM;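 active = inhibition above about 50% at 20 µM, limit read from the data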;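 also: plate controls were DMSO wells with enzyme for no effect and wells lacking enzyme for full effect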
Target sequence (Q9GZU7 76-261 limits assumed): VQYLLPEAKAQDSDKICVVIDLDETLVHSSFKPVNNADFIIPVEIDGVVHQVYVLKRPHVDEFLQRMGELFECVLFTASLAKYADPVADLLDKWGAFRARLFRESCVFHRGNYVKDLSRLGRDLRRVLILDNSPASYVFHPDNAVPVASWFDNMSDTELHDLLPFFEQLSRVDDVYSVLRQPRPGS
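Test system: SCP-1 catalytic domain; Buffer or medium: Acidic Tris acetate buffer with magnesium and detergent; Also added: Phosphorylated 17-residue peptide substrate; Compound: single 20 µM dose, 1% DMSO; Schedule: enzyme reaction 45 min at room temperature, colour 5 min, stabilisation 30 min; Signal: Phosphate-binding colour reagent, absorbance read at 630 nm.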
Scp1 confirm = Scp-1 (human) inhibition, single-dose confirmed; shares compounds with Scp-1 inhibitor; recombinant SCP-1 catalytic domain, phosphate release, malachite green absorbance; inhibition, % at 20 µM; 2,500 compounds, 61% hits;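 also: plate controls were DMSO with enzyme for no effect and buffer wells lacking enzyme for full effect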
MG interference = colorimetric interference in Scp-1 counter-screen | apparent inhibition (interference), % at 20 µM | shares compounds with Scp-1 inhibitor | 2,500 tested, under 10 active | Colorimetric interference counterscreen, malachite green absorbance 630 nm;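 also: compounds added after enzyme reaction finished so only phosphate colour detection is probed; plate controls were DMSO wells with completed Scp-1 reaction for no effect and substrate wells lacking enzyme for full effect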
Scp1 DSF = validation of human Scp-1 inhibitors by thermal shift binding | shares compounds with Scp-1 inhibitor | Recombinant SCP1, Sypro Orange thermal shift Tm | thermal shift relative to vanadate control, % at 40 µM | 1,500 compounds, 25% hits;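 active = substances whose mean melting-temperature shift, as a percentage of the reference inhibitor's shift, reaches about 5.3%, limit read from the data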;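 also: 0% = Tm of DMSO wells and 100% = Tm with sodium orthovanadate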
Numbers without * were called inactive; nt = not tested or not shown. Shown are actives, neighbours in structure and some others; about 1.9% of the full set was active somewhere.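 The calls were made as follows, unless noted: active = inhibition of at least 30% at 20 µM; inactive = the rest.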

SMILES	STEP block	FAS-TE inh	SUMO1 PPI mod	LMPTP inh	Scp-1 inhibitor	Scp1 confirm	MG interference	Scp1 DSF
CCCOCC(O)CCc1n[nH]c(=S)n1-c1ccccc1 (configuration not stated)	-1	-10	-2	1	60*	-7	-6	nt
Cc1ccc(NC(=O)c2ccc(OCc3c(C)noc3C)cc2)cc1C	5	17	2	2	-10	nt	nt	nt
CC(Nc1cc(N2CCN(C(=O)C(C)(C)C)CC2)ccc1[N+](=O)[O-])c1ccccc1 (configuration not stated)	3	33	-19	6	53*	-21	-24	nt
Cc1ccc(CCNC(=O)CCNS(=O)(=O)c2ccc3c(c2)oc(=O)n3C)cc1	-2	-1	2	-1	-2	-3	-1	nt
COc1ccc(CC(=O)Oc2ccc(F)c(F)c2)cc1S(=O)(=O)N1CCOCC1	-2	6	5	0	-8	nt	nt	nt
O=C(/C=C/c1ccco1)OCC(=O)N1CCCCC1	41*	-6	-14	15	96*	51*	-20	-8
O=C(c1ncn[nH]1)N1CCN(c2nc(-c3ccccc3)cs2)CC1	0	-134	15	4	56*	39*	-1	2
CC1=CC(=O)C=CC1=Nc1ccc(N(C)C)cc1	0	2	0	2	nt	nt	nt	nt
CCOC(=O)C(C(=O)NCc1ccc(C)cc1)c1ncc(C(F)(F)F)cc1Cl (configuration not stated)	-2	39	-4	-1	-16	nt	nt	nt
Cc1onc(-c2ccccc2Cl)c1C(=O)NCc1ccco1	3	-6	3	21	83*	-7	-11	nt
CCCn1nc(NC(=O)COC)c2cc3cc(C)ccc3nc21	-1	-5	-11	0	62*	-10	-11	nt
CN(Cc1cnc2nc(N)nc(N)c2n1)c1ccc(C(=O)NC(CCC(=O)O)C(=O)O)cc1 (configuration not stated)	0	-11	4	6	62*	70*	-7	4
N#C/C(=C/c1ccc(-c2ccccc2[N+](=O)[O-])o1)C(N)=O	-2	-2	-11	-1	-1	nt	nt	nt
NC(Cc1ccc(F)cc1)c1csc(Nc2ccc(C(=O)c3ccccc3)cc2)n1 (configuration not stated)	0	-27	-111	3	nt	nt	nt	nt
CCCOc1ccc(/C=c2\sc3nc(-c4ccco4)nn3c2=O)cc1OCC	1	-5	14	2	84*	9	-25	nt
CC1(Cc2ccc(C(F)(F)F)o2)C(=O)Nc2cc(-c3ccc(F)cc3F)ccc21 (configuration not stated)	0	27	4	3	nt	nt	nt	nt
O=C(CCc1nc2ccccc2c(=O)[nH]1)N1CCN(S(=O)(=O)c2ccc(F)cc2)CC1	-3	-6	-1	-2	-5	nt	nt	nt
COC(=O)c1nnn(-c2nonc2N)c1CSc1nnc(C)s1	-2	-6	0	-1	51*	5	-1	nt
C#CCn1c(=NC(=O)c2ccc(Br)s2)sc2cc(NC(C)=O)ccc21	19	-1	0	6	54*	70*	-7	2
O=C(c1cc(S(=O)(=O)N2CCOCC2)ccc1F)N(Cc1nnc(-c2ccccc2Cl)o1)C1CC1	2	0	0	-1	55*	-14	-16	nt
CC1(C)CC(CCC(=O)NC(=S)Nc2ccccc2Cl)C(=O)O1 (configuration not stated)	-1	-4	3	-1	-9	-10	-16	nt
COc1ccc(NC(=O)C2(C)CCCN(C(C)C)C2)cc1F (configuration not stated)	-2	-3	1	-1	nt	nt	nt	nt
Oc1ccc(C[C@H]2CN([C@@H](Cc3ccccc3)CN3CCC[C@@H]3CN3C(=S)NC[C@@H]3Cc3ccccc3)C(=S)N2CC2CCCCC2)cc1	8	-54	10	6	nt	nt	nt	nt
CCOC(=O)[C@]12CCC=C1N(Cc1cccc3ccccc13)C(=O)[C@H](CC(=O)N1CCCC1)C2	nt	-4	-2	0	nt	nt	nt	nt
O=C(CS(=O)CC(=O)Nc1cccnc1)Nc1ccc(F)cc1 (configuration not stated)	1	-5	-4	-1	6	nt	nt	nt
SMILES	STEP block	FAS-TE inh	SUMO1 PPI mod	LMPTP inh	Scp-1 inhibitor	Scp1 confirm	MG interference	Scp1 DSF
CC(=O)Nc1ccc(S(=O)(=O)NCC(=O)NNC(=O)COc2ccccc2Cl)cc1	0	-8	-1	-1	-3	-25	-26	nt
O=C(CCC1N=C2c3ccccc3N=C(SCC(=O)NCc3ccco3)N2C1=O)NCc1ccco1 (configuration not stated)	2	-2	3	0	83*	69*	-15	-17
COc1ccc(N2CC(C(=O)Nc3ccccc3C(=O)NCc3ccco3)CC2=O)cc1 (configuration not stated)	2	2	2	-2	-10	nt	nt	nt
O=C1CCCN1CCCNS(=O)(=O)c1ccc(F)cc1F	0	-5	-5	-2	-8	-5	-6	nt
O=P(c1ccccc1)(c1ccccc1)c1cc(S(=O)(=O)O)ccc1O	98*	-8	15	29	88*	60*	-13	-18
O=C(N/N=C/c1ccco1)c1cccc(N2Cc3ccccc3C2)c1	1	2	23	40	79*	46*	-5	11*
C[C@@H]1CN([C@@H](C)CO)C(=O)c2cc(NS(C)(=O)=O)ccc2O[C@@H]1CN(C)S(=O)(=O)c1ccccc1	1	-13	-7	0	50*	9	-22	nt
COc1ccc(/C=C2\SC(=S)N(CCC(=O)Nc3cccc(C(=O)O)c3)C2=O)cc1	18	4	0	1	61*	53*	-10	18*
